Laboratory results taken from PMC2943495 (Chemistry & biology, 2010).

Columns and labels:
[1] = tested on: PCA luciferase; assay: Control: effect on PCA luciferase enzyme activity; conditions: data not shown
[2] = tested on: IκBα/β-TrCP; assay: Two-color PCA switch, red: IκBα/β-TrCP interaction; type: cell-based; conditions: HEK293T, TNFα 20 ng/ml
[3] = tested on: β-cat/β-TrCP; assay: Two-color PCA switch, green: β-cat/β-TrCP interaction; type: cell-based; conditions: HEK293T
[4] = tested on: NFκB; assay: NFκB-dependent transcriptional reporter; type: cell-based; conditions: HEK293T, 2 hours
In short: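 HEK293T cells in 24-well plates were transfected with an NFκB-driven FLuc reporter (200 ng/well). At 48 h the medium was changed to DMEM imaging medium. After 15 min equilibration a pre-treatment image was taken. Cells then received TNFα (20 ng/ml final) and/or a GSK3β inhibitor (50 μM final) or DMSO vehicle, and were re-imaged after 2 h in a humidified 5% CO2 incubator. Photon flux is reported as mean fold-initial ± S.E.M.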

[5] = target: ΔFRB (S2035I)-FKBP (Homo sapiens, UniProt P42345+P62942, S2035I); assay: Luciferase PCA with mutant S2035I FRB; type: cell-based; conditions: HEK293T, 100 nM rapamycin for 6 hrs, Δ-N fusions
[6] = ref Inoue et al., 2005; cited from earlier work
[7] = target: FRB-FKBP; conditions: ref Bierer et al., 1990, cited from earlier work
[8] = tested on: EGFR; assay: EGFR-CBG PCA conformation sensing in CHO TetOn cells; type: cell-based
In short: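 CHO TetOn cells in 96-well plates were transfected for 24 h with EGFR-CBG PCA fusion pairs, then serum-starved for 3 h. They were pre-incubated for 20 min untreated, with DMSO vehicle, or with test compound (10 μM). Baseline was imaged every 15 s for 10 min, then 25 nM EGF was added and imaging continued for 20 min. Untreated-well signal was subtracted. Mean of 8 replicate wells.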

[9] = target: FRB-FKBP (Homo sapiens, UniProt P42345+P62942); assay: Real-time reversibility of CBG-N + CBG-C PCA; type: cell-based
[10] = tested on: IκBα; assay: IκBα-FLuc fusion reporter processing in HepG2 cells; type: cell-based; conditions: HepG2, TNFα 20 ng/mL
In short: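 HepG2 cells were transiently transfected with a κB5-driven IκBα-FLuc fusion reporter (wild type or Ser32/Ser36 Ala mutants). After 48 h the medium was replaced with fresh medium containing D-luciferin, and cells were stimulated with TNFα (20 ng/mL) or vehicle. Real-time bioluminescence imaging was run under 5% CO2. Photon flux is reported as fold-initial, fold-untreated, mean ± S.E.M.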

Sequence of FRB-FKBP (Homo sapiens, UniProt P42345+P62942) (P42345 2024-2113 limits assumed): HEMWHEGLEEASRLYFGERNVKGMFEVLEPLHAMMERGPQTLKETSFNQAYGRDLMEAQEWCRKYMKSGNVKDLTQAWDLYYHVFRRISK
Sequence of FRB-FKBP (Homo sapiens, UniProt P42345+P62942) (P62942 whole entry, the tested form may be a part): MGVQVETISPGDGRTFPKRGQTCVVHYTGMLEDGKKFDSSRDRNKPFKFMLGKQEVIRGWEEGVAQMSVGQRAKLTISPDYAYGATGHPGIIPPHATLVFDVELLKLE
Sequence of ΔFRB (S2035I)-FKBP (P42345 2024-2113 S2035I): as the sequence (P42345 2024-2113 limits assumed) above, with S12I counted along it
Sequence of ΔFRB (S2035I)-FKBP (P62942 whole entry, the tested form may be a part): as the sequence (P62942 whole entry, the tested form may be a part) above

Cn1cc(C2=C(c3ccc(Cl)cc3Cl)C(=O)NC2=O)c2ccccc21 [SB-216763]
effect on PCA luciferase enzyme activity per se [1]: no effect
basal and TNFα-induced IκBα/β-TrCP interactions (red photon flux) ([2]; SB-216763 50 μM): inhibited
basal β-cat/β-TrCP interactions (green photon flux) ([3]; SB-216763 50 μM): attenuated
TNFα-stimulated NFκB-dependent transcription (FLuc reporter) ([4]; TNFα 20 ng/ml combined with SB216763 50 μM): dramatically attenuated

CO[C@H]1C[C@@H]2CC[C@@H](C)[C@@](O)(O2)C(=O)C(=O)N2CCCC[C@H]2C(=O)O[C@H]([C@H](C)C[C@@H]2CC[C@@H](O)[C@H](OC)C2)CC(=O)[C@H](C)/C=C(\C)[C@@H](O)[C@@H](OC)C(=O)[C@H](C)C[C@H](C)/C=C/C=C/C=C/1C [rapamycin]
induction of PCA signal [5]: no detectable induction
membrane permeability [6]: somewhat low
Kd ([7]; read-out: previously reported Kd): 0.2 nM

N#CC(=C(/N)Sc1ccccc1N)/C(C#N)=C(/N)Sc1ccccc1N [U0126]
recovery of luciferase PCA activity after EGF ([8]; 10 μM U0126, 25 nM EGF): blunted recovery of luciferase PCA activity

C=CC[C@@H]1/C=C(\C)C[C@H](C)C[C@H](OC)[C@H]2O[C@@](O)(C(=O)C(=O)N3CCCC[C@H]3C(=O)O[C@H](/C(C)=C/[C@@H]3CC[C@@H](O)[C@H](OC)C3)[C@H](C)[C@@H](O)CC1=O)[C@H](C)C[C@@H]2OC [FK506]
change of bioluminescence after rapamycin pre-treatment ([9]; HEK293T, CBG-N + CBG-C, rapamycin 10 nM, FK506 10 μM added at […]): brisk loss of bioluminescence
membrane permeability [6]: somewhat low
Ki ([7]; read-out: previously reported literature Ki): 0.4 nM

C[C@@H]1C[C@@H]([C@H](O)CC2CC(=O)NC(=O)C2)C(=O)[C@@H](C)C1 [cycloheximide]
luciferase activity after rapamycin induction ([9]; cycloheximide 100 μM added to rapamycin-induced cells): remained stable for up to 8 hours

EGF: recombinant mouse EGF ligand inducing EGFR activation (NSYPGCPSSYDGYCLNGGVCMHIESLDSYTCNCVIGYSGDRCQTRDLRWWELR; UniProt P01132 977-1029, looked up)
luciferase PCA signal response ([8]; 25 nM recombinant mouse EGF): rapid biphasic signal response

TNFα
IκBα-FLuc reporter signal (wild type) [10]: loss of signal
IκBα/β-TrCP interactions (red photon flux) [2]: increase in red photon flux
β-cat/β-TrCP basal green photon flux ([3]; TNFα 20 ng/ml): no substantial change
NFκB-dependent transcription (FLuc reporter) ([4]; TNFα 20 ng/ml alone): robust transcriptional stimulation
